From PubChem BioAssay AID561 (The Scripps Research Institute Molecular Screening Center, 2006)
About 280 (0.43%) of roughly 65,000 compounds were called active. This excerpt belongs to a sample that is enriched for actives. Unmarked numbers belong to inactive results.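 Rule for the calls: active = inhibition above the mean of all tested compounds plus 3 SD (cut at about 52% in these data); inactive = the rest.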

Each compound was assayed against Nuclear receptor ROR-alpha (Homo sapiens) (UniProt P35398) (assay: suppression of basal RORA-driven reporter transcription – cell-based, luminescence, primary screen (AID 561)). Details: CHO-K1 Gal4-RORA LBD luciferase reporter, at 10 µM, active compounds read high.
Nuclear receptor ROR-alpha (Homo sapiens), sequence (P35398 whole entry, looked up, the tested form may be a part): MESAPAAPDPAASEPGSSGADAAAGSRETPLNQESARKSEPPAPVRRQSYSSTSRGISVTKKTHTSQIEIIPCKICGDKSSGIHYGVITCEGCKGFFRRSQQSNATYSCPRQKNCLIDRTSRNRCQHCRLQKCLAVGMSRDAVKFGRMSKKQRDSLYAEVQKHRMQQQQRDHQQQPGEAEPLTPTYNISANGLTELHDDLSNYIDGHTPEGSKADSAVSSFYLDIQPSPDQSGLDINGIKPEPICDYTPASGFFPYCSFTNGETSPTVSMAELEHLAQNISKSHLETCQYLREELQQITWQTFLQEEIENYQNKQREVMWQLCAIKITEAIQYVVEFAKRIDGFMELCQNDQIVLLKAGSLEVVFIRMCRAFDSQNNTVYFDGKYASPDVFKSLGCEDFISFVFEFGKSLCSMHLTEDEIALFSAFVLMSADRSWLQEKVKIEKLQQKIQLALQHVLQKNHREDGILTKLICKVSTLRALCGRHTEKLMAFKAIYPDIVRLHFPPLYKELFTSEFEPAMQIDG
How it was run: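 System: transiently transfected CHO-K1 cells, Gal4-DBD/human RORA-LBD fusion plus 5xGal4-luciferase reporter. Doses: one dose of 10 µM final. Timing: 20 h compound treatment, 37 °C. Measured by: luminescence. Evaluation: % inhibition of basal luciferase versus +RORA/-RORA DMSO controls. Benchmarks: mock-transfected cells as 100%, +RORA DMSO cells as 0%. Replicates: single test per compound.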

| Structure (SMILES) | inhibition |
| --- | --- |
| CC(C)(C)NC(=O)Cn1nnc(-c2ccccc2Cl)n1 | -65.9% |
| O=C(Nc1ccc2c(c1)OCO2)C1CC(c2c(F)cccc2Cl)=NO1 (configuration not stated) | -2.1% |
| OCCCN1c2ccccc2Nc2nnc(-c3ccccc3)cc21 | -56.8% |
| COc1ccc(N2CCN(C(=O)CSc3nc4cc(OC)c(OC)cc4cc3C#N)CC2)cc1 | 8.5% |
| O=C1c2oc3ccccc3c(=O)c2C(c2cccc(O)c2)N1c1ccccn1 (configuration not stated) | -9.5% |
| CCCOc1ccccc1C(=O)NCCCC(=O)O | 16.7% |
| Cc1cccc(NC(=O)c2ccc3ccccc3n2)n1 | -83% |
| Cn1c(=NC(=O)c2ccco2)sc2cccc(F)c21 | -61.5% |
| c1coc(CNc2ncnc3ccccc23)c1 | 66.3% (active) |
| COc1ccc(C(=O)Nc2nncs2)c(OC)c1 | -62.9% |
| CNC(=O)CSc1nnnn1-c1ccc(C)cc1C | 14% |
| Cc1cccc2nc(CNc3ccc(F)cc3)cn12 | -1% |
| O=C(Nc1nc(-c2ccncc2)cs1)C1COc2ccccc2O1 (configuration not stated) | -15.8% |
| COc1ccc(-c2nn(-c3ccccc3)cc2C(=O)Nc2nc(CC(C)=O)ns2)cc1 | -0.5% |
| CCS(=O)(=O)n1nc(-c2ccc(OC)cc2)nc1SC | -52.4% |
| CCOC(=O)N1CCN(C(=O)C2CCN(c3ncnc4c3sc3cccc(F)c34)CC2)CC1 | 75.2% (active) |
| CC1CN(c2cc(=O)n(-c3cccc(Br)c3)c(=O)[nH]2)CC(C)O1 (configuration not stated) | 29.5% |
| O=C(NCc1ccc2c(c1)OCO2)c1ccc2c(c1)C(=O)N(CC1CCCO1)C2=O (configuration not stated) | 4.9% |
| CCOC(=O)CCCNC(=O)CN1C(=O)NC(CCc2ccccc2)C1=O (configuration not stated) | -7.9% |
| O=C(Nc1cccc(Cl)c1)OCc1ccccn1 | -69.9% |
| CN(C)c1cc(N)c2ccccc2n1 (tested in a mixture with another compound) | -3.2% |
| O=C(Nc1c(C(=O)N2CCCCC2)cnn1-c1ccccc1)c1ccco1 | -6.7% |
| CCOC(=O)Cc1c(C)nc2c(C#N)c(C)nn2c1C | -2.8% |
| CCOC(=O)C1=C(C)NC(C)=C(C(=O)OCC)C1C1=COCCO1 | 7.2% |
| CCOc1cccc(-c2nn3c(-c4ccccn4)nnc3s2)c1 | -0.6% |
| CCC(CC)C(=O)Nc1cccc(C(=O)N2CCCC2)c1 | -11% |
| Cc1ccc(NC(=O)NCC(c2cccnc2)N2CCOCC2)cc1 (configuration not stated) | 20.8% |
